This passage reports IC50 results from PubChem BioAssay AID588420 (The Scripps Research Institute Molecular Screening Center, 2011).

The target in this test is Protein-arginine deiminase type-4 (Homo sapiens) (UniProt Q9UM07). Briefly: PAD4 enzyme inhibition potency, late-stage follow-up, biochemical, BAEE substrate, citrulline absorbance, 8-point 0-10 µM (AID 588420). The note with it: recombinant PAD4, BAEE citrulline colorimetric absorbance. Put shortly: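 Signal: absorbance at 540 nm; material: recombinant PAD4 enzyme; reagent: 10 mM BAEE; times: 15 min compound preincubation, then 15 min substrate reaction, 37 °C; measure: IC50 from fitted dose-response; dosing: 8 doses, 0–10 µM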
Sequence of Protein-arginine deiminase type-4 (Homo sapiens) (Q9UM07 whole entry, looked up): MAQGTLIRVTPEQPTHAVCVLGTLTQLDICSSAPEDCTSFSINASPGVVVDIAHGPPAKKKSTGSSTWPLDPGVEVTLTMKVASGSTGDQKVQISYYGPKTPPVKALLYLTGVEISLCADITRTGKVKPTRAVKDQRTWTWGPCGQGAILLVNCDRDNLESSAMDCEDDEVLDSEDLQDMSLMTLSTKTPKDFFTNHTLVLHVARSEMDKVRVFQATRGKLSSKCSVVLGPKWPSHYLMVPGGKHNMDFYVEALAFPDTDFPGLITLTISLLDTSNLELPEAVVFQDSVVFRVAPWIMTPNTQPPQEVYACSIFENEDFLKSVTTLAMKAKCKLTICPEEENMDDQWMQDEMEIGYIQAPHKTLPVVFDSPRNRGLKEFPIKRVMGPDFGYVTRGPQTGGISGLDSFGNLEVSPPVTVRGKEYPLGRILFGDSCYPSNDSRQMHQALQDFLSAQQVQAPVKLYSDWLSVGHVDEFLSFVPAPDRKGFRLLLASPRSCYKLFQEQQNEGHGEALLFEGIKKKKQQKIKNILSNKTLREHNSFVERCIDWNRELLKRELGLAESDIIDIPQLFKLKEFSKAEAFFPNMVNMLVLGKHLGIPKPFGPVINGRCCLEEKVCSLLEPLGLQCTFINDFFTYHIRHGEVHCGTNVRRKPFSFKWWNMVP

Activity calls are given as the source filed them.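 How the source made its calls: active means IC50 at or below 1 µM; inactive means the rest.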

With `COC1=CC(=O)c2nc(C#N)ccc2C1=O`, the IC50 result was “inactive”.
